From ChEMBL document CHEMBL5252546, “Salutaxel, a Conjugate of Docetaxel and a Muramyl Dipeptide (MDP) Analogue, Acts as Multifunctional Prodrug That Inhibits Tumor Growth and Metastasis” (J Med Chem, 2018)
The source made the active and inactive calls. The calls are words filed in the database; no cut-off is given here.

What was measured:
4T1 [1] = experiment: Antitumor activity against mouse 4T1 cells implanted in BALB/c mouse assessed as decrease in lung metastasis at 5 to 20 mg/kg,iv administrated once per week for 4 weeks by H and E staining based assay; type: functional, organism-based; settings: dose 5-20 mg/kg
4T1 [2] = experiment: Antitumor activity against mouse 4T1 cells implanted in BALB/c mouse assessed as decrease in lung injury at 5 to 20 mg/kg,iv administrated once per week for 4 weeks by H and E staining based assay; type: functional, organism-based; settings: dose 5-20 mg/kg
4T1 [3] = experiment: Antitumor activity against mouse 4T1 cells implanted in BALB/c mouse assessed as decrease in lung Ly-6G expression level at 5 to 20 mg/kg,iv administrated once per week for 4 weeks by immunohistochemistry analysis; type: functional, organism-based; settings: dose 5-20 mg/kg
4T1 [4] = experiment: Antitumor activity against mouse 4T1 cells implanted in BALB/c mouse assessed as decrease in lung TSP-1 expression level at 5 to 20 mg/kg,iv administrated once per week for 4 weeks by immunohistochemistry analysis; type: functional, organism-based; settings: dose 5-20 mg/kg
4T1 [5] = experiment: Antitumor activity against mouse 4T1 cells xenografted with BALB/c mouse assessed as decrease in lung metastasis at 4 mg/kg,iv administrated once per week for 4 weeks; type: functional, organism-based
4T1 [6] = experiment: Antitumor activity against mouse 4T1 cells xenografted with BALB/c mouse assessed as decrease in tumor weight at 4 mg/kg,iv administrated once per week for 4 weeks; type: functional, organism-based
[7] = Toxicity in BALB/c mouse xenografted with mouse 4T1 cells assessed as decrease in body weight at 4 mg/kg,iv administrated with docetaxel combination once per week for 4 weeks; type: organism-based; settings: in vivo, 672 h
How it was run: (§1)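 4T1 mammary fat-pad model in BALB/c mice. Doxorubicin (4 mg/kg) was given alone or co-administered with the conjugate or its parent taxane, with iv saline vehicle. Readouts were body weight, tumour volume, tumour weight, lung metastatic nodules and lung metastasis score. Mean ± SEM, n = 10; ANOVA and Student's t test.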

[8] = Toxicity in BALB/c mouse xenografted with mouse 4T1 cells assessed as decrease in body weight at 4 mg/kg,iv administrated combination with compound 3 once per week for 4 weeks; type: organism-based; settings: in vivo, 672 h; how it was run: as §1
[9] = Toxicity in BALB/c mouse xenografted with mouse 4T1 cells assessed as decrease in body weight at 4 mg/kg,iv administrated once per week for 4 weeks; type: organism-based; settings: in vivo, 672 h

SMILES	Activity (4T1 [1])	Activity (4T1 [2])	Activity (4T1 [3])	Activity (4T1 [4])	Activity (4T1 [5])	Activity (4T1 [6])	Activity [7]	Activity [8]	Activity [9]
CC(=O)O[C@@]12CO[C@@H]1C[C@H](O)[C@@]1(C)C(=O)[C@H](O)C3=C(C)[C@@H](OC(=O)[C@H](OC(=O)CCC(=O)NCCCC[C@H](NC(=O)CC[C@@H](NC(=O)[C@H](C)NC(=O)/C=C/c4ccc(F)cc4Cl)C(N)=O)C(N)=O)[C@@H](NC(=O)OC(C)(C)C)c4ccccc4)C[C@@](O)([C@@H](OC(=O)c4ccccc4)[C@H]21)C3(C)C	Dose-Dependent Effect	Dose-Dependent Effect	Active	Active					
COc1cccc2c1C(=O)c1c(O)c3c(c(O)c1C2=O)C[C@@](O)(C(=O)CO)C[C@@H]3O[C@H]1C[C@H](N)[C@H](O)[C@H](C)O1 [DOXORUBICIN]					Active	Active	Toxic	Toxic	Toxic
